In assay [1] the test system is Mycobacterium tuberculosis. Briefly: Antimicrobial activity against streptomycin-resistant Mycobacterium tuberculosis isolate 8. It is filed as functional. Summed up:
(§1)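 Broth microdilution MIC in modified 7H10 broth (pH 6.6). Drugs dissolved in DMSO at 1 mg/ml, then serially diluted. Isolates grown 5 to 10 days at 37°C on a rotary shaker, diluted to 100 Klett units and frozen. Final inoculum about 6 × 10^4 CFU/ml (range 1.2 × 10^4 to 2.6 × 10^5). Duplicate wells, sealed, read after about 21 days at 37°C in ambient air.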

Assay [2] has as its system Mycobacterium tuberculosis. Nature of the assay: Antimicrobial activity against multidrug-resistant Mycobacterium tuberculosis isolate 9. It is filed as functional. In short, it runs like this: as §1
For assay [3], the system named is Mycobacterium tuberculosis. Nature of the assay: Antimicrobial activity against quinolone-resistant Mycobacterium tuberculosis isolate 10. It is filed as functional. Summed up: as §1
Assay [4] has as its system Mycobacterium tuberculosis. Nature of the assay: Antimicrobial activity against quinolone-resistant Mycobacterium tuberculosis isolate 11. It is filed as functional. Summed up:
as §1

Assay [5] relates to Mycobacterium tuberculosis. Nature of the assay: Antimicrobial activity against quinolone-resistant Mycobacterium tuberculosis isolate 12. It is filed as functional. Summed up: as §1
Assay [6] has as its system Mycobacterium tuberculosis. Briefly: Antimicrobial activity against isoniazid-resistant Mycobacterium tuberculosis isolate 15. It is filed as functional. Summed up: as §1
The subject of assay [7] is Mycobacterium tuberculosis. Nature of the assay: Antimicrobial activity against extensively drug-resistant Mycobacterium tuberculosis isolate 16. It is filed as functional. In short, it runs like this:
as §1

The subject of assay [8] is Mycobacterium tuberculosis. Briefly: Antimicrobial activity against extensively drug-resistant Mycobacterium tuberculosis isolate 17. It is filed as functional. Summed up:
as §1

For assay [9], the system named is Mycobacterium tuberculosis. Briefly: Antimicrobial activity against extensively drug-resistant Mycobacterium tuberculosis isolate 18. It is filed as functional. In short, it runs like this:
as §1

For assay [10], the system named is Mycobacterium tuberculosis. Nature of the assay: Antimicrobial activity against multidrug-resistant Mycobacterium tuberculosis isolate 19. It is filed as functional. In short, it runs like this: as §1
Assay [11] deals with Mycobacterium tuberculosis. Briefly: Antimicrobial activity against multidrug drug-resistant Mycobacterium tuberculosis isolate 20. It is filed as functional. Summed up: as §1
Assay [12] concerns the target DNA gyrase subunit A (Mycobacterium tuberculosis, UniProt P9WG47, A90V). Nature of the assay: Inhibition of DNA supercoiling activitysof Mycobacterium tuberculosis DNA gyrase subunit A A90V mutant.
Assay [13] has as its target DNA gyrase subunit A (Mycobacterium tuberculosis, UniProt P9WG47, D94G). Briefly: Inhibition of DNA supercoiling activity of Mycobacterium tuberculosis DNA gyrase subunit A D94G mutant.

In brackets after ≈: the same amount, converted by molar mass.

Regarding `COc1c(N2CC[C@@H](C(C)(C)N)C2)c(F)cc2c(=O)c3c(=O)[nH]sc3n(C3CC3)c12`, the MIC in assay [1] was 0.25 µg/mL (≈ 0.578 µM); in assay [2] it was 0.06 µg/mL (≈ 0.139 µM); in [3], 0.125 µg/mL (≈ 0.289 µM); in assay [4], 0.25 µg/mL (≈ 0.578 µM); in assay [5], 1 µg/mL (≈ 2.31 µM); in assay [6] it was 0.06 µg/mL (≈ 0.139 µM). Also, the MIC in assay [7] came out at 0.5 µg/mL (≈ 1.16 µM); in assay [8], 1 µg/mL (≈ 2.31 µM); in assay [9], 0.125 µg/mL (≈ 0.289 µM); in [10] it was 0.03 µg/mL (≈ 0.0694 µM); in assay [11], 0.03 µg/mL (≈ 0.0694 µM). Moreover, the IC50 on DNA gyrase subunit A [12] was 4.6 µM; against DNA gyrase subunit A [13] it was 7.9 µM.

With `COc1c(N2CCNC(C)C2)c(F)cc2c(=O)c(C(=O)O)cn(C3CC3)c12` (stereo unspecified) [GATIFLOXACIN], the half-maximal inhibitory concentration (IC50) on DNA gyrase subunit A [12] is 28 µM; against DNA gyrase subunit A [13], 44 µM.

For the compound `NNC(=O)c1ccncc1` [ISONIAZID], the MIC in assay [1] was 0.125 µg/mL (≈ 0.911 µM); in [2], 4 µg/mL (≈ 29.2 µM); in assay [3], 0.03 µg/mL (≈ 0.219 µM); in [4] it was 0.03 µg/mL (≈ 0.219 µM); in [5], 0.03 µg/mL (≈ 0.219 µM); in assay [6] it was more than 8 µg/mL. For the same compound, the MIC worked out at 1 µg/mL (≈ 7.29 µM) in assay [7]; 1 µg/mL (≈ 7.29 µM) in assay [8]; 2 µg/mL (≈ 14.6 µM) in assay [9]; 2 µg/mL (≈ 14.6 µM) in assay [10]; 2 µg/mL (≈ 14.6 µM) in assay [11].

Turning to `C[C@H]1COc2c(N3CCN(C)CC3)c(F)cc3c(=O)c(C(=O)O)cn1c23` [LEVOFLOXACIN], the IC50 at DNA gyrase subunit A [12] and on DNA gyrase subunit A [13] was more than 300 µM each time.

On to `COc1c(N2C[C@@H]3CCCN[C@@H]3C2)c(F)cc2c(=O)c(C(=O)O)cn(C3CC3)c12` [MOXIFLOXACIN], for which the minimum inhibitory concentration (MIC) was 0.06 µg/mL (≈ 0.149 µM) in assay [1]; 0.06 µg/mL (≈ 0.149 µM) in [2]; more than 8 µg/mL in assay [3]; 4 µg/mL (≈ 9.96 µM) in [4]; 8 µg/mL (≈ 19.9 µM) in assay [5]; 0.06 µg/mL (≈ 0.149 µM) in [6]. Moreover, the minimum inhibitory concentration (MIC) in [7] was 1 µg/mL (≈ 2.49 µM); in [8], 2 µg/mL (≈ 4.98 µM); in assay [9] it was 1 µg/mL (≈ 2.49 µM); in assay [10], 0.03 µg/mL (≈ 0.0747 µM); in [11], 0.03 µg/mL (≈ 0.0747 µM).

In the case of `CO[C@H]1/C=C/O[C@@]2(C)Oc3c(C)c(O)c4c(O)c(c(/C=N/N5CCN(C)CC5)c(O)c4c3C2=O)NC(=O)/C(C)=C\C=C\[C@H](C)[C@H](O)[C@@H](C)[C@@H](O)[C@@H](C)[C@H](OC(C)=O)[C@@H]1C` [RIFAMPIN], the MIC in [1] was found to be 0.008 µg/mL (≈ 0.00972 µM); in assay [2], 64 µg/mL (≈ 77.8 µM); in [3] it was 0.004 µg/mL (≈ 0.00486 µM); in [4], 0.03 µg/mL (≈ 0.0365 µM); in assay [5] it was 0.004 µg/mL (≈ 0.00486 µM); in assay [6] it was 0.002 µg/mL (≈ 0.00243 µM). In addition, the minimum inhibitory concentration (MIC) in [7] is 8 µg/mL (≈ 9.72 µM); in assay [8], 8 µg/mL (≈ 9.72 µM); in [9], 8 µg/mL (≈ 9.72 µM); in assay [10] it was 64 µg/mL (≈ 77.8 µM); in [11], 16 µg/mL (≈ 19.4 µM).

In turn, `CN[C@@H]1[C@H](O[C@H]2[C@H](O[C@H]3[C@H](O)[C@@H](O)[C@H](N=C(N)N)[C@@H](O)[C@@H]3N=C(N)N)O[C@@H](C)[C@]2(O)C=O)O[C@@H](CO)[C@H](O)[C@H]1O` [STREPTOMYCIN] gave an MIC in [2] of 32 µg/mL (≈ 55 µM).

One may read the MIC as the least concentration at which growth counts as inhibited. Read a low MIC as greater potency. The IC50 is the concentration that inhibits the measured activity by half. Low readings indicate greater potency in that assay, high ones weaker potency in that assay.

The values above are taken from ChEMBL document CHEMBL1275259, “In vitro antituberculosis activities of ACH-702, a novel isothiazoloquinolone, against quinolone-susceptible and quinolone-resistant isolates” (Antimicrob Agents Chemother, 2010).
